Assay results published in ChEMBL document CHEMBL1122043, “A new class of nitrosoureas. 4. Synthesis and antitumor activity of disaccharide derivatives of 3,3-disubstituted 1-(2-chloroethyl)-1-nitrosoureas” (J Med Chem, 1982).

Experiments:
[1] = test system: L1210; test: Antitumor activity against Leukemia L1210 cells in male BDF1 mice at the dose of 100 mg/kg/day x5 (i.p.) expressed as maximal increase in life-span; type: functional, Mus musculus; settings: route intraperitoneal
Summary of the method: (§1)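 L1210 leukemia cells (10^5) given ip to male BDF1 mice. Ip dosing started 24 h after inoculation and was given once daily for 5 days. Life-span increase was calculated as ILS (%) = (T/C-1) × 100. Optimal dose was the daily dose giving the maximum increase in life-span.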

[2] = […] required for antitumor activity against Ehrlich ascites carcinoma cells in […] mice.; type: functional, Mus musculus
[3] = Therapeutic index value for anti-L1210 activity.; settings: mouse; for selectivity ratio: read-out: TI
Summary of the method: (§2)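 Mice were male BDF1 inoculated ip with 10^5 L1210 cells. Ip treatment began 24 h later. Therapeutic ratio = OD/ILS30. ILS30 is the daily dose giving a 30% increase in life-span over control. OD is the daily dose giving the maximum increase in life-span.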

[4] = Therapeutic index value for anti-Ehrlich activity.; settings: mouse; for selectivity ratio: read-out: TI
Summary of the method: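 Ehrlich ascites cells (10^6) were inoculated ip into 5 female ICR mice. Ip dosing began 24 h later and was given once daily for 5 days. Therapeutic ratio = MTD/MED. MED is the minimum dose giving 100% inhibition of tumor growth. MTD is the maximum dose giving 100% inhibition without mouse deaths.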

[5] = test system: L1210; test: Antitumor activity against Leukemia L1210 cells in male BDF1 mice at the dose of 50 mg/kg/day x5 (i.p.) expressed as maximal increase in life-span; type: functional, Mus musculus; settings: route intraperitoneal; summary of the method: as §1
[6] = test system: L1210; test: Antitumor activity against Leukemia L1210 cells in BDF1 mice at the dose of 6.25 mg/kg/day x 5 (ip), maximum increase in life-span; type: functional, Mus musculus
Summary of the method: (§3)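 Male BDF1 mice were inoculated ip with 10^5 L1210 leukemia cells. Drug was given ip once daily for 5 days, starting 24 h after inoculation. ILS (%) = (T/C-1) × 100. The recorded value is the ILS at the optimal dose, meaning the daily dose giving the maximum increase in life-span.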

[7] = Maximum tolerated dose required antitumor activity against Ehrlich ascites carcinoma cells in female ICR mice.
[8] = test system: L1210; test: Antitumor activity against Leukemia L1210 cells in BDF1 mice at the dose of 25 mg/kg/day x1 (i.p.) expressed as maximal increase in life-span; settings: route intraperitoneal
[9] = test system: L1210; test: Antitumor activity against Leukemia L1210 cells in male BDF1 mice at the dose of 6.25 mg/kg/day x5 (i.p.) expressed as maximal increase in life-span; type: functional, Mus musculus; settings: route intraperitoneal; summary of the method: as §1
[10] = test system: L1210; test: Antitumor activity against Leukemia L1210 cells in BDF1 mice at the dose of 6.25 mg/kg/day x5 (i.p.) expressed as maximal increase in life-span; type: functional, Mus musculus; settings: route intraperitoneal; summary of the method: as §1
[11] = Minimum effective dose required for antitumor activity against Ehrlich ascites carcinoma cells in female ICR mice.
[12] = test system: L1210; test: Antitumor activity against Leukemia L1210 cells in male BDF1 mice at the dose of 200 mg/kg/day x5 (i.p.) expressed as maximal increase in life-span; type: functional, Mus musculus; settings: route intraperitoneal; summary of the method: as §1
[13] = test system: L1210; test: Antitumor activity against Leukemia L1210 cells in male BDF1 mice at the dose of 230 mg/kg/day x1 (i.p.) expressed as maximal increase in life-span; type: functional, Mus musculus; settings: route intraperitoneal
Summary of the method: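 Male BDF1 mice (six or eight) received 10^5 L1210 cells ip. A single ip dose, in (mg/kg)/day × 1, was given 24 h after inoculation. ILS (%) = (T/C-1) × 100. The optimal dose was the dose giving the maximum increase in life-span.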

[14] = test system: L1210; test: Antitumor activity against Leukemia L1210 cells in BDF1 mice at the dose of 50 mg/kg/day x5 (i.p.) expressed as maximal increase in life-span; type: functional, Mus musculus; settings: route intraperitoneal; summary of the method: as §1
[15] = test system: L1210; test: Antitumor activity against Leukemia L1210 cells in BDF1 mice at the dose of 130 mg/kg/ day *5 (i.p.) expressed as maximal increase in life-span; type: functional, Mus musculus; settings: route intraperitoneal; in the assay text read “25 mg/kg/ day” for “130 mg/kg/ day”; summary of the method: as §1
[16] = test system: L1210; test: Antitumor activity against Leukemia L1210 cells in male BDF1 mice at the dose of 400 mg/kg/day x5 (i.p.) expressed as maximal increase in life-span; type: functional, Mus musculus; settings: route intraperitoneal; summary of the method: as §1
[17] = test system: L1210; test: Antitumor activity against Leukemia L1210 cells in male BDF1 mice at the dose of 25 mg/kg/day x5 (i.p.) expressed as maximal increase in life-span; type: functional, Mus musculus; settings: route intraperitoneal; summary of the method: as §3
[18] = test system: L1210; test: Antitumor activity against Leukemia L1210 cells in BDF1 mice at the dose of 50 mg/kg/day x 1 (i.p.), ILS30; settings: route intraperitoneal
[19] = test system: L1210; test: Antitumor activity against Leukemia L1210 cells in BDF1 mice at the dose of 400 mg/kg/day x 5 (ip), maximum increase in life-span; type: functional, Mus musculus; summary of the method: as §3
[20] = Therapeutic index value for anti L1210 activity; Inactive; summary of the method: as §2
[21] = test system: L1210; test: Antitumor activity against Leukemia L1210 cells in male BDF1 mice at the dose of 200 mg/kg/day x5 (ip) expressed as maximal increase in life-span; type: functional, Mus musculus; summary of the method: as §1

SMILES	ILS30 [1]	MED [2] [mg kg-1 5day-1]	selectivity ratio [3]	selectivity ratio [4]	also measured
O=NN(CCCl)C(=O)N(CC1CC1)C1OC(CO)C(OC2OC(CO)C(O)C(O)C2O)C(O)C1O (stereo unspecified)	3.5	1.56	28.6	64	
C=CCN(C(=O)N(CCCl)N=O)C1OC(CO)C(OC2OC(CO)C(O)C(O)C2O)C(O)C1O (stereo unspecified)	2	1.56	50	64	
CCCCCCN(C(=O)N(CCCl)N=O)C1OC(CO)C(OC2OC(CO)C(O)C(O)C2O)C(O)C1O (stereo unspecified)			3.6	32	ILS30 [5]: 14
CCOCCN(C(=O)N(CCCl)N=O)C1OC(CO)C(OC2OC(CO)C(O)C(O)C2O)C(O)C1O (stereo unspecified)	2.7	3.12	37	64	
O=NN(CCCl)C(=O)N[C@@H]1O[C@H](CO)[C@@H](O)[C@H](O)[C@H]1O			7.8	32	ILS max [6]: >198.6%; MTD [7]: 12.5 mg kg-1 5day-1; ILS30 [8]: 1.1; ILS30 [9]: 0.8; ILS30 [10]: 0.8; MED [11]: 0.39 mg kg-1 5day-1
CN(C(=O)N(CCCl)N=O)C1OC(CO)C(OC2OC(CO)C(O)C(O)C2O)C(O)C1O (stereo unspecified)	8.8		11.4	32	
COCCN(C(=O)N(CCCl)N=O)C1OC(CO)C(OC2OC(CO)C(O)C(O)C2O)C(O)C1O (stereo unspecified)		3.12	11.8	64	ILS30 [12]: 17
CC(C)CN(C(=O)N(CCCl)N=O)C1OC(CO)C(O)C(O)C1O (stereo unspecified)			50		ILS30 [13]: 2.6; ILS30 [14]: 1; TI [3]: 34.2; ILS30 [15]: 0.73
CC(C)CN(C(=O)N(CCCl)N=O)C1OC(COC2OC(CO)C(O)C(O)C2O)C(O)C(O)C1O (stereo unspecified)			1.1	1	ILS30 [16]: 350
O=NN(CCCl)C(=O)N(Cc1ccc(Cl)cc1)C1OC(CO)C(OC2OC(CO)C(O)C(O)C2O)C(O)C1O (stereo unspecified)		1.56	10	128	ILS30 [12]: 20
O=NN(CCCl)C(=O)NC1CCCCC1 [LOMUSTINE]			5.1	4	MTD [7]: 50 mg kg-1 5day-1; ILS30 [17]: 4.9; ILS30 [18]: 9.3 mg/kg; MED [11]: 12.5 mg kg-1 5day-1
CC(=O)OCC1OC(N(CC(C)C)C(=O)N(CCCl)N=O)C(OC(C)=O)C(OC(C)=O)C1COCC1OC(COC(C)=O)C(OC(C)=O)C(OC(C)=O)C1OC(C)=O (stereo unspecified)					ILS max [19]: 18%
CC(C)N(C(=O)N(CCCl)N=O)C1OC(CO)C(OC2OC(CO)C(O)C(O)C2O)C(O)C1O (stereo unspecified)	5.4		18.5	32	
O=NN(CCCl)C(=O)N(CC1CCCO1)C1OC(CO)C(OC2OC(CO)C(O)C(O)C2O)C(O)C1O (stereo unspecified)		3.12	33.3	64	ILS30 [12]: 6
C=CCCN(C(=O)N(CCCl)N=O)C1OC(CO)C(OC2OC(CO)C(O)C(O)C2O)C(O)C1O (stereo unspecified)		1.56	64.5	128	ILS30 [12]: 3.1
CCCCCCCCCCCCCCCCN(C(=O)N(CCCl)N=O)C1OC(CO)C(OC2OC(CO)C(O)C(O)C2O)C(O)C1O (stereo unspecified)				32	TI [20]: Not Active
CCCCN(C(=O)N(CCCl)N=O)C1OC(CO)C(OC2OC(CO)C(O)C(O)C2O)C(O)C1O (stereo unspecified)	4.5	6.25	22.2	32	
C=C(C)CN(C(=O)N(CCCl)N=O)C1OC(CO)C(OC2OC(CO)C(O)C(O)C2O)C(O)C1O (stereo unspecified)		1.56	62.5	128	ILS30 [12]: 3.2
O=NN(CCCl)C(=O)N(CC1CCCCC1)C1OC(CO)C(OC2OC(CO)C(O)C(O)C2O)C(O)C1O (stereo unspecified)	8	3.12	12.5	32	
CC(C)CN(C(=O)N(CCCl)N=O)C1OC(CO)C(OC2OC(CO)C(O)C(O)C2O)C(O)C1O (stereo in doubt; 63)		100			TI [3]: 1.3; TI [4]: 2; ILS30 [21]: 160
Cc1ncc(CNC(=O)N(CCCl)N=O)c(N)n1 [NIMUSTINE]			9.3	8	MTD [7]: 25 mg kg-1 5day-1; ILS30 [17]: 2.9; MED [11]: 3.12 mg kg-1 5day-1
CC(C)CN(C(=O)N(CCCl)N=O)C1OC(CO)C(OC2OC(CO)C(O)C(O)C2O)C(O)C1O (stereo in doubt; 37)	1.2				ILS30 [13]: 7.3; TI [4]: 256
CCCN(C(=O)N(CCCl)N=O)C1OC(CO)C(OC2OC(CO)C(O)C(O)C2O)C(O)C1O (stereo unspecified)	4.9		20.4	64	
CCCCCN(C(=O)N(CCCl)N=O)C1OC(CO)C(OC2OC(CO)C(O)C(O)C2O)C(O)C1O (stereo unspecified)	3.5	3.12	28.6	64	
COCCCN(C(=O)N(CCCl)N=O)C1OC(CO)C(OC2OC(CO)C(O)C(O)C2O)C(O)C1O (stereo unspecified)		3.12	26.7	64	ILS30 [12]: 7.5
CCC(C)N(C(=O)N(CCCl)N=O)C1OC(CO)C(OC2OC(CO)C(O)C(O)C2O)C(O)C1O (stereo unspecified)	1.5	1.56	66.7	128	
